Like-named read-outs stand apart in the source and are kept apart here.
What was measured:
[1] = format: in vivo, human; details: for AUC(0-inf) / Cmax / half-life / Tmax: female, human, plasma, oral; for AUC(0-inf): AUC0–inf; for AUC(0-inf) / Cmax: mean (CV%); for half-life: t 1/2, mean (CV%); for Tmax: median (minimum, maximum)
Method in brief: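 Healthy women received a single oral contraceptive dose (0.03 mg EE, 3 mg DRSP) fed on days 1, 8 and 18, with test compound 600 mg once daily on days 8–23. Blood was drawn predose and at 0.5–120 h postdose. EE and DRSP were measured by validated UHPLC-MS/MS (LLOQ 2.5 pg/mL and 0.5 ng/mL). LS geometric mean ratios (90% CI) of ln Cmax and AUC0–inf came from a mixed model (day fixed, subject random).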

CYP3A4 [2] = target: T1, CYP3A4 (Homo sapiens, UniProt P08684); details: cited from earlier work
SULT1E1 [3] = target: T2, SULT1E1 (Homo sapiens, UniProt P49888); experiment: SULT1E1 in vitro inhibition test; format: biochemical
T2 sequence (P49888 1-294): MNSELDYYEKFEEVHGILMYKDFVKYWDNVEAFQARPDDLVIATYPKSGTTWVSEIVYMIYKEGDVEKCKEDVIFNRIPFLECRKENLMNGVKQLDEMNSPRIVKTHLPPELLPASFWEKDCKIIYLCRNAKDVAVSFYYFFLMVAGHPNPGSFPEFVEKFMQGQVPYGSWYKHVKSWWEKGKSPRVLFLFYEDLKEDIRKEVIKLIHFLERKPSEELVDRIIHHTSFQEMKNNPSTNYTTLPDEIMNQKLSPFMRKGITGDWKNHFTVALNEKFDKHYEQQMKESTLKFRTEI
Method in brief: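 Recombinant human SULT1E1 expressed in E. coli was incubated with EE 5 nM as substrate. Test compound was tested at 0.8, 2, 8, 20, 80 and 200 µM, with quercetin 0.5 µM as positive control and a DMSO solvent control. Metabolite formation was read by UHPLC-MS/MS peak area, and activity was expressed relative to solvent control (n = 3). IC50 came from a sigmoidal fit; tentative Ki came from Cheng–Prusoff assuming competitive inhibition and substrate concentration equal to Km.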

Safety and tolerability = format: in vivo, human; details: 600 mg q.d. with oral contraceptive, healthy women
Method in brief: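 Throughout the study in healthy women, TEAEs, serious TEAEs and TEAEs leading to discontinuation were monitored, covering oral contraceptive alone and co-administration with test compound 600 mg q.d. Intensity (mild/moderate) and investigator-judged relatedness were recorded. Clinical laboratory parameters, vital signs and ECG were also assessed.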

UGT1A1 = target: T3, UGT1A1 (Homo sapiens, UniProt P22309); format: in vivo; details: 600 mg q.d.; day 18 vs day 1; three subjects
T3 sequence (P22309 26-533): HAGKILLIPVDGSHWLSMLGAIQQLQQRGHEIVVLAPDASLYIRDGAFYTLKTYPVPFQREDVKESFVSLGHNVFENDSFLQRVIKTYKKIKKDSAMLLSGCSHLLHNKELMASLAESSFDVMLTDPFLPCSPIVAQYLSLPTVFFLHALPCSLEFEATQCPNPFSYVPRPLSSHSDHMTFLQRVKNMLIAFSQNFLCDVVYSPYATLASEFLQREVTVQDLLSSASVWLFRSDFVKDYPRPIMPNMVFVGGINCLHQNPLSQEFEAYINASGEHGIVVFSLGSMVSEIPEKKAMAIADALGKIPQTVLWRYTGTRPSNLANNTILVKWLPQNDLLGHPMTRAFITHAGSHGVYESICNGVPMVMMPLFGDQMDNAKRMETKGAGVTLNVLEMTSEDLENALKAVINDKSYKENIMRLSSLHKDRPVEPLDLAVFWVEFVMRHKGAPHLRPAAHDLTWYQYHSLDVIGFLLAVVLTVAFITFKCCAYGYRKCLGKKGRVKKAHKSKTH

CYP3A4 [4] = target: T1, CYP3A4; experiment: In vitro CYP3A4 inhibition and induction by ziritaxestat and predictions from it; format: in vitro ADME; details: data on file
CYP3A4 [5] = target: T1, CYP3A4; details: in vitro studies; cited from earlier work
SULT1E1 [6] = target: T2, SULT1E1; format: in vivo; details: 600 mg q.d.; day 18 vs day 1; three subjects
Method in brief: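 Plasma from three subjects, sampled on day 1 (oral contraceptive alone) and day 18 (with test compound 600 mg q.d.), was split into duplicate aliquots. One aliquot was hydrolysed with purified arylsulfatase and the other with genetically modified β-glucuronidase, in 1 M Tris-HCl pH 8.0 buffer (stock), at 50°C for 1 h. Total EE was measured by LC-MS/MS. EE AUClast with and without hydrolysis was computed by linear-up/log-down trapezoids.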

[7] = day 18 test vs. day 1 reference, ziritaxestat 600 mg q.d.
[8] = OC + ziritaxestat 600 mg q.d. (day 8, SD), n = 14
[9] = OC + ziritaxestat 600 mg q.d. (day 18, MD), n = 13

T1 sequence (P08684 whole entry): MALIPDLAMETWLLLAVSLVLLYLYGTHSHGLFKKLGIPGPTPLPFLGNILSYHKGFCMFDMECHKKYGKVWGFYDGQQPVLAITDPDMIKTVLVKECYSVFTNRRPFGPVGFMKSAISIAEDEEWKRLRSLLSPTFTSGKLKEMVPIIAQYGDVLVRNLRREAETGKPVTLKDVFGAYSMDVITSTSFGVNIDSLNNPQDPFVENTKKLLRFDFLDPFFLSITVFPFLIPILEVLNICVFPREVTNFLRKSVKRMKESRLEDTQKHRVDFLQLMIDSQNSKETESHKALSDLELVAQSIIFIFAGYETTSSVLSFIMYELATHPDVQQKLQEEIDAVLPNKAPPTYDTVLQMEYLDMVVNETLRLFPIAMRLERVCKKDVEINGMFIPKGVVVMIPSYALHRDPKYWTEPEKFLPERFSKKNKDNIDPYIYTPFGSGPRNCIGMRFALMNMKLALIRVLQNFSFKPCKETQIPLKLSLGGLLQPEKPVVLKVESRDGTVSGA

In the case of `C#C[C@]1(O)CC[C@H]2[C@@H]3CCc4cc(O)ccc4[C@H]3CC[C@@]21C` [Ethinyl estradiol, ethinyl estradiol], the “increase of AUC0–inf on co-administration with ziritaxestat” value [1, 7] is reported as 2.4 fold, the “increase of Cmax on co-administration with ziritaxestat” value [1, 7] is reported as 2.8 fold and the AUC(0-inf) [1, 8] is reported as 0.00202 µg·h/mL. The AUC(0-inf) [1, 9] was 0.00218 µg·h/mL, the AUC(0-inf) ([1]; OC alone (day 1), n = 15, fed) was 0.000967 µg·h/mL and the Cmax [1, 8] was 0.122 ng/mL. The Cmax ([1]; OC alone (day 1), n = 15) was 0.047 ng/mL, the half-life [1, 8] was 30.1 h and the half-life ([1]; OC alone (day 1), n = 15) was 22 h.

In the case of `C[C@@H](c1ncncc1F)[C@](O)(Cn1cncn1)c1ccc(F)cc1F` [voriconazole], the “increase of the systemic exposure of EE on co-administration” value (CYP3A4 [2]; strong CYP3A4 inhibitor co-administered) is listed as 60%.

Molecule `O=c1c(O)c(-c2ccc(O)c(O)c2)oc2cc(O)cc(O)c12` [quercetin, Quercetin] has an inhibition at 0.5 µM (SULT1E1 [3]; read-out: inhibition of SULT1E1) of 66%.

For `CCc1nc2c(C)cc(N3CCN(CC(=O)N4CC(O)C4)CC3)cn2c1N(C)c1nc(-c2ccc(F)cc2)c(C#N)s1` [ziritaxestat], the “tolerability (in words)” value (Safety and tolerability) was “generally well tolerated”, the IC50 (SULT1E1 [3]) was under 0.8 µM and the “effect on EE glucuronidation in vivo (in words)” value (UGT1A1) was “potential weak inhibitory effect”. For the same molecule, the “mode of CYP3A4 inhibition” value (CYP3A4 [4]) was “competitive and reversible”, the “CYP3A4 induction and inhibition in vitro (in words)” value (CYP3A4 [5]) was “weak inducer and inhibitor” and the “effect on EE sulfation in vivo (in words)” value (SULT1E1 [6]) was “potent inhibitor of sulfation”.

For `C[C@]12CCC(=O)C=C1[C@@H]1C[C@@H]1[C@H]1[C@@H]3[C@@H]4C[C@@H]4[C@@]4(CCC(=O)O4)[C@@]3(C)CC[C@@H]12` [Drospirenone, drospirenone], the AUC(0-inf) [1, 8] was 0.686 µg·h/mL, the AUC(0-inf) [1, 9] was 0.708 µg·h/mL and the AUC(0-inf) ([1]; OC alone (day 1), n = 15) was 0.574 µg·h/mL. For the same molecule, the Cmax [1, 8] was 21.4 ng/mL, the Cmax [1, 9] was 22.6 ng/mL and the Cmax ([1]; OC alone (day 1), n = 15) was 20.7 ng/mL. The Tmax [1, 8] was 2.5 h, the Tmax [1, 9] was 4 h and the half-life [1, 8] was 44.7 h. It also gave a half-life [1, 9] of 43.4 h and a half-life ([1]; OC alone (day 1), n = 15) of 39 h.

In the case of `CC(C)(C)NC(=O)N[C@H](C(=O)N1C[C@H]2[C@@H]([C@H]1C(=O)NC(CC1CCC1)C(=O)C(N)=O)C2(C)C)C(C)(C)C` (some centres unmarked) [boceprevir], the “increase in DRSP exposure on co-administration” value (CYP3A4 [2]; strong CYP3A4 inhibition) is given as 100%.
